ChEMBL document CHEMBL3525967, “In vitro glucuronidation of the antibacterial triclocarban and its oxidative metabolites” (Drug Metab Dispos, 2012)

Tests used:
Format in all cases: ADME
[1] = biological target: T1, UDP-glucuronosyltransferase 1A10 (Homo sapiens, UniProt Q9HAW8); experiment: Drug metabolism assessed as human UGT1A10-mediated N-glucuronide-triclocarban formation expressed in baculovirus infected insect sf9 cells incubated for 5 mins prior to UDPGA addition measured after 5 to 30 mins by LC-UV analysis
T1 sequence (Q9HAW8 whole entry): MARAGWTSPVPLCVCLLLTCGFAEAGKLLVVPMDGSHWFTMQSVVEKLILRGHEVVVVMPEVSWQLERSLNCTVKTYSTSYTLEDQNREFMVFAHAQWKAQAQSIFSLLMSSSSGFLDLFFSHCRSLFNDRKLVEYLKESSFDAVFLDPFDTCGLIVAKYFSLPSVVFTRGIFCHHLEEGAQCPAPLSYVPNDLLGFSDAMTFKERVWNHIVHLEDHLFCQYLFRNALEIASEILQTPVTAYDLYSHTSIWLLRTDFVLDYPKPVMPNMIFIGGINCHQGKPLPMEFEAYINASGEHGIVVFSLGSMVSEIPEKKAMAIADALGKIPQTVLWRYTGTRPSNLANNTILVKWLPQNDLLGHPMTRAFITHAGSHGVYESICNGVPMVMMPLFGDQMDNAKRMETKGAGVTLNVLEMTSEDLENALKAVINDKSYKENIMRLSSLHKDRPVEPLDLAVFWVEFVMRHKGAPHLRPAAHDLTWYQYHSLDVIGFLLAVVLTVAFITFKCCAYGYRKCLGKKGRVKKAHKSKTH
Procedure, shortened: (§1)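 Microsomes or UGT Supersomes (5 µg protein) were held 15 min on ice with alamethicin in 100 mM potassium phosphate pH 7.4. TCC was added at 10 µM (2% DMSO) with 10 mM MgCl2 and 10 mM saccharolactone, pre-warmed 5 min at 37 °C, then started with UDPGA. Samples at 5, 10, 15 and 30 min were quenched in ACN. Product was read by LC-UV at 265 nm; rate came from regression over time, three incubations.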

[2] = Drug metabolism in human kidney microsomes assessed as N-glucuronide-triclocarban formation incubated for 5 mins prior to UDPGA addition measured after 5 to 30 mins by LC-UV analysis
Procedure, shortened: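 Pooled human kidney or liver microsomes (liver: 25 mixed-gender donors), 5 µg protein, in 200 µL 100 mM potassium phosphate pH 7.4. Alamethicin pre-treated on ice 15 min. Final 10 µM TCC (2% DMSO), with 10 mM MgCl2 and 10 mM saccharolactone, preincubated 5 min at 37 °C. Started with UDPGA (20 mM stock). Sampled at 5, 10, 15 and 30 min into ACN containing 1 µM DCC internal standard.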

[3] = biological target: T2, UDP-glucuronosyltransferase 1A4 (Homo sapiens, UniProt P22310); experiment: Drug metabolism assessed as human UGT1A4-mediated N-glucuronide-triclocarban formation expressed in baculovirus infected insect sf9 cells incubated for 5 mins prior to UDPGA addition measured after 5 to 30 mins by LC-UV analysis; procedure, shortened: as §1
T2 sequence (P22310 whole entry): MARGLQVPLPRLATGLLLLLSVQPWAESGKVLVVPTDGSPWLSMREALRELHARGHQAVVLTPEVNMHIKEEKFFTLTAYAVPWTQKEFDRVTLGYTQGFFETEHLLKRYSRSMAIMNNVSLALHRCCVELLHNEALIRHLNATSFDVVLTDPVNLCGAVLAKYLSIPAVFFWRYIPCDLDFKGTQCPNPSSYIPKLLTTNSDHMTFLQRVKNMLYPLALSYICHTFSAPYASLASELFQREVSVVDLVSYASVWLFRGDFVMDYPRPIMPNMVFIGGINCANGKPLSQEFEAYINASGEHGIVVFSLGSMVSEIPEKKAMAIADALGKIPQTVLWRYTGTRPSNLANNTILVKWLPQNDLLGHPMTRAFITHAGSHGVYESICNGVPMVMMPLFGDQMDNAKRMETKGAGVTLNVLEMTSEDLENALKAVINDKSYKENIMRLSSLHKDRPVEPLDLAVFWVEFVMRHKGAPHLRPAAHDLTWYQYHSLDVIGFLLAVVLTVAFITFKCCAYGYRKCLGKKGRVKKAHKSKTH

[4] = biological target: T3, UDP-glucuronosyltransferase 2B15 (Homo sapiens, UniProt P54855); experiment: Drug metabolism assessed as human UGT2B15-mediated N-glucuronide-triclocarban formation expressed in baculovirus infected insect sf9 cells incubated for 5 mins prior to UDPGA addition measured after 5 to 30 mins by LC-UV analysis; procedure, shortened: as §1
T3 sequence (P54855 whole entry): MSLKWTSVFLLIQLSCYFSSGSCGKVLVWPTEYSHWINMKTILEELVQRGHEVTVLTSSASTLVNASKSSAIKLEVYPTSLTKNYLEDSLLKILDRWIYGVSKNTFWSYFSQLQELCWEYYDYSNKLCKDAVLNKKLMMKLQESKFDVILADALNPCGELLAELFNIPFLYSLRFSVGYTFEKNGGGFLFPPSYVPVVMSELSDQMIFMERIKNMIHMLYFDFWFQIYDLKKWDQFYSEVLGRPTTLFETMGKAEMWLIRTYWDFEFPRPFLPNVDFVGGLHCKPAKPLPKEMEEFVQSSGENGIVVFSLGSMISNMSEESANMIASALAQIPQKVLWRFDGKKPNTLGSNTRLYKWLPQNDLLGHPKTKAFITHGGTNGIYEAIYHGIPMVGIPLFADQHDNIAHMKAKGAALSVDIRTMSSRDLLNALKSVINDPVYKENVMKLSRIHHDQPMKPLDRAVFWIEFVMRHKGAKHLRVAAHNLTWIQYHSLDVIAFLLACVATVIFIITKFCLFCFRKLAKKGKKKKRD

[5] = biological target: T4, UDP-glucuronosyltransferase 1A8 (Homo sapiens, UniProt Q9HAW9); experiment: Drug metabolism assessed as human UGT1A8-mediated N-glucuronide-triclocarban formation expressed in baculovirus infected insect sf9 cells incubated for 5 mins prior to UDPGA addition measured after 5 to 30 mins by LC-UV analysis; procedure, shortened: as §1
T4 sequence (Q9HAW9 whole entry): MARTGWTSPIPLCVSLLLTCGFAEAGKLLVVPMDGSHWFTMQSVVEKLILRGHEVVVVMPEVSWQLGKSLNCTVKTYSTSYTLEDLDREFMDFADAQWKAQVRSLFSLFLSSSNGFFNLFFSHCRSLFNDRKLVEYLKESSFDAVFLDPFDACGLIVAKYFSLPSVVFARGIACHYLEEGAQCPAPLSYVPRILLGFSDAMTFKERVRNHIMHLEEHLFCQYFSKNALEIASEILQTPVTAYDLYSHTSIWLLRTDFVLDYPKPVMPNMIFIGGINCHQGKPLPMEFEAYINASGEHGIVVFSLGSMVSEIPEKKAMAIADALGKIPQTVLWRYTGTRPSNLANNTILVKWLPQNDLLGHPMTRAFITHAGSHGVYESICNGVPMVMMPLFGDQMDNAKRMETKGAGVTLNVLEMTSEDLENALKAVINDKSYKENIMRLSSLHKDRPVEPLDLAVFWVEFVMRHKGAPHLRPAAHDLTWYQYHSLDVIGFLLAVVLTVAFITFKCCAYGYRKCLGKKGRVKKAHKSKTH

Measured: Drug metabolism

O=C(Nc1ccc(Cl)cc1)Nc1ccc(Cl)c(Cl)c1 [TRICLOCARBAN]
metabolite_not_detected: all assays above
